Laboratory results from PubChem BioAssay.
The source made the active and inactive calls.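 How the source made its calls, unless noted: active means GFP response above 150% of the DMSO level; inconclusive means fewer than 70 events counted for a yeast strain; inactive means the rest.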

Tests used:
[1] = hit retest on RPL19A-GFP reporter strain – cell-based, S. cerevisiae, flow cytometry, cherry picks, mother/daughter gates, confirmation (AID 2270;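 active means GFP response below 50% of the DMSO control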); conditions: 3 h, at 10 µM, stronger effect = lower value, 100 = same GFP as DMSO wells
[2] = yeast TOR pathway reporter LAP4-GFP change – cell-based, cherry picks, flow cytometry, mother/daughter gates, confirmation (AID 2271;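 active means GFP response above 150% of the DMSO control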;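 further: ratio of sample to DMSO plate mean so 100% equals DMSO level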); conditions: S. cerevisiae LAP4-GFP strain, 3 h, at 10 µM, stronger effect = higher value, 100 means same as DMSO control
Summary of the method: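 System: GFP-fusion yeast strain; Incubation: compound exposure 3 h at 30 °C, end-over-end rotation; Measured by: GFP by flow cytometry; Read-out: median GFP fluorescence as percent of plate-mean DMSO wells; Medium: synthetic complete (SC) yeast growth medium; Compound: single test-compound dose, 10 µM final; Benchmarks: DMSO-only negative wells, rapamycin 400 ng/mL positive wells.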

[3] = TOR pathway reporter MEP2-GFP, retest of hits – S. cerevisiae, flow cytometry GFP, cherry picks, confirmation (AID 2272;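 active means GFP response above 150% of the DMSO control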;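 further: ratio of well signal to plate DMSO mean so 100% equals DMSO level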); conditions: S. cerevisiae MEP2-GFP strain, 3 h, at 10 µM, stronger effect = higher value
[4] = yeast AGP1-GFP fluorescence change, single-dose – cell-based, flow cytometry, S. cerevisiae, cherry picks, confirmation (AID 2273);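 further: median GFP channel fluorescence over the whole cell population gate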; conditions: S. cerevisiae AGP1-GFP strain, 3 h, at 10 µM
[5] = TOR pathway CIT2 reporter hit retest – S. cerevisiae, GFP fusion, cherry picks, mother/daughter gates, confirmation (AID 2274); conditions: S. cerevisiae CIT2-GFP strain, flow cytometry, 3 h, at 10 µM, stronger effect = higher value
[6] = measured here: daughter cell gate
[7] = measured here: mother cell gate
[8] = measured here: daughter cell gate response
[9] = measured here: mother cell gate response

| Compound | GFP response vs DMSO [1] | GFP response vs DMSO [1, 6] | GFP response vs DMSO [1, 7] | GFP response relative to DMSO [2] | GFP response relative to DMSO [2, 8] | GFP response relative to DMSO [2, 9] | GFP response vs DMSO [3] | GFP response, % of DMSO [4] | GFP response, % of DMSO [5] | GFP response, % of DMSO [5, 6] | GFP response, % of DMSO [5, 7] |
| --- | --- | --- | --- | --- | --- | --- | --- | --- | --- | --- | --- |
| Cc1cccn2c(=O)c(/C=C(\C#N)C(=O)NC3CCS(=O)(=O)C3)c(N3CCC(C)CC3)nc12 (centres undefined) | 102% (inactive) | 101% | 102% | 96.2% (inactive) | 97.2% | 95.2% | 102% (inactive) | 101% (inactive) | 107% (inactive) | 99.7% | 109% |
| CCOc1ccccc1-c1noc(CCC(=O)Nc2cccnc2)n1 | 98.4% (inactive) | 99% | 99.2% | 107% (inactive) | 105% | 110% | 111% (inactive) | 106% (inactive) | 110% (inactive) | 108% | 112% |
| Cc1cccc(Sc2ccc([N+](=O)[O-])cc2[N+](=O)[O-])n1 | 102% (inactive) | 100% | 102% | 97.4% (inactive) | 100% | 98.3% | 104% (inactive) | 101% (inactive) | 100% (inactive) | 101% | 99.8% |
| O=C1C=C(c2ccccc2)C(=O)N1Nc1ccccc1 | 77.5% (inactive) | 88.3% | 64.5% | 124% (inactive) | 96% | 113% | 102% (inactive) | 78.4% (inactive) | 92.6% (inactive) | 95.4% | 78.3% |
| COc1ccccc1CNC(=O)CS(=O)Cc1nc(-c2ccc(OC)c(OC)c2)oc1C (centres undefined) | 97.2% (inactive) | 97.4% | 98% | 96.7% (inactive) | 97.6% | 96.1% | 105% (inactive) | 97.6% (inactive) | 104% (inactive) | 108% | 103% |
| CCOC(=O)c1sc(NC(=O)c2ccc3ncsc3c2)nc1C | 98% (inactive) | 95% | 94.8% | 95.3% (inactive) | 96% | 93.4% | 110% (inactive) | 96.4% (inactive) | 98.6% (inactive) | 95.8% | 93.8% |
| Cc1ccc(/C=N/NC(=O)c2ccccn2)s1 | 99.2% (inactive) | 97.1% | 97% | 99.5% (inactive) | 95.9% | 99.4% | 101% (inactive) | 95.1% (inactive) | 94.4% (inactive) | 93.8% | 94.4% |
| CCOC(=O)Cn1cc(/C=C/[N+](=O)[O-])c2ccccc21 | 95.8% (inactive) | 92.7% | 93.5% | 160% (active) | 153% | 157% | 99.3% (inactive) | 95% (inactive) | 88.9% (inactive) | 92.3% | 83.7% |
| COc1cccc(C(=O)N/N=C(\CC(C)C)c2ccccc2)c1 | 97.8% (inactive) | 97% | 97.7% | 100% (inactive) | 101% | 102% | 103% (inactive) | 98.4% (inactive) | 101% (inactive) | 103% | 103% |
| Oc1ccc(N=Nc2ccccc2)o1 | 111% (inactive) | 113% | 106% | 180% (active) | 153% | 173% | 124% (inactive) | 111% (inactive) | 118% (inactive) | 119% | 110% |
| COc1cccc2c1Oc1ncccc1N(C(=O)CCC(=O)NCc1ccccc1)C2 | 99.2% (inactive) | 98.1% | 101% | 97% (inactive) | 95.9% | 97.3% | 103% (inactive) | 102% (inactive) | 98.8% (inactive) | 99.2% | 98.1% |
| O=C(/C=C/c1ccccc1[N+](=O)[O-])c1ccccc1Br | 92.9% (inactive) | 94.8% | 89.1% | 161% (active) | 139% | 180% | 101% (inactive) | 104% (inactive) | 90.9% (inactive) | 95.2% | 82.8% |
| Cc1csc(Nc2ccccc2C(F)(F)F)n1 | 96.2% (inactive) | 94.2% | 95.9% | 105% (inactive) | 104% | 108% | 101% (inactive) | 94.3% (inactive) | 97.2% (inactive) | 97.6% | 94.9% |
| Cc1cccn2c(N)c(-c3ccccc3)nc12 | 97.4% (inactive) | 97.3% | 97.1% | 95.3% (inactive) | 96.5% | 90.6% | 106% (inactive) | 102% (inactive) | 104% (inactive) | 102% | 96.8% |
| O=C(/C=C/c1ccccc1)C1=C(O)C(=O)N(CCO)C1c1cccc([N+](=O)[O-])c1 (centres undefined) | 99.8% (inactive) | 99.3% | 100% | 97.7% (inactive) | 101% | 97.4% | 101% (inactive) | 103% (inactive) | 100% (inactive) | 101% | 99.3% |
| COc1ccccc1NC1=C(Cl)C(=O)N(c2ccccc2)C1=O | 103% (inactive) | 103% | 103% | 93.7% (inactive) | 92% | 94.1% | 103% (inactive) | 97% (inactive) | 103% (inactive) | 105% | 101% |
| Cc1ccc(-n2ncc(C#N)c2/N=C/N(C)C)cc1 | 103% (inactive) | 101% | 103% | 101% (inactive) | 101% | 103% | 107% (inactive) | 94.2% (inactive) | 94.4% (inactive) | 92% | 79.7% |

| Compound | GFP response vs DMSO [1] | GFP response vs DMSO [1, 6] | GFP response vs DMSO [1, 7] | GFP response relative to DMSO [2] | GFP response relative to DMSO [2, 8] | GFP response relative to DMSO [2, 9] | GFP response vs DMSO [3] | GFP response, % of DMSO [4] | GFP response, % of DMSO [5] | GFP response, % of DMSO [5, 6] | GFP response, % of DMSO [5, 7] |
| --- | --- | --- | --- | --- | --- | --- | --- | --- | --- | --- | --- |
| O=C(C1CCN(Cc2nc(Cc3cccc(F)c3)no2)CC1)N1CCOCC1 | 99.5% (inactive) | 99% | 99.8% | 96.2% (inactive) | 100% | 97.2% | 100% (inactive) | 103% (inactive) | 100% (inactive) | 99.7% | 102% |
| Cc1cc(NC(c2ccc(Cl)cc2)c2ccc3cccnc3c2O)no1 (centres undefined) | 97.8% (inactive) | 97.4% | 97.6% | 108% (inactive) | 104% | 113% | 100% (inactive) | 94.5% (inactive) | 98.3% (inactive) | 99.1% | 98.5% |
| O=[N+]([O-])c1ccc(Sc2ccccc2)nc1 | 97.8% (inactive) | 97.3% | 98% | 104% (inactive) | 104% | 105% | 108% (inactive) | 105% (inactive) | 101% (inactive) | 101% | 103% |
| CCOc1ccc(C(=O)/C=C/c2ccccc2C(F)(F)F)cc1 | 98.2% (inactive) | 96.9% | 99% | 97.9% (inactive) | 99.2% | 96.1% | 100% (inactive) | 99.1% (inactive) | 104% (inactive) | 105% | 103% |
| O=C(NC(c1ccccc1)C(Cl)Cl)c1ccccc1 (centres undefined) | 94.7% (inactive) | 98.4% | 92.9% | 97.7% (inactive) | 104% | 93.4% | 128% (inactive) | 125% (inactive) | 107% (inactive) | 108% | 106% |
| Cc1cc(O)c(C(=O)/C=C/c2ccccc2Br)c(=O)o1 | 90.3% (inactive) | 95.9% | 87.7% | 140% (inactive) | 137% | 144% | 97.8% (inactive) | 102% (inactive) | 95.2% (inactive) | 98.1% | 93.4% |
| CCOc1cc(/C=C2\N=C(C)OC2=O)cc(Br)c1OCCc1ccccc1 | 100% (inactive) | 99.8% | 101% | 102% (inactive) | 95% | 103% | 99.5% (inactive) | 97.3% (inactive) | 92.1% (inactive) | 92.7% | 88.6% |
| CCOC(=O)/C=C1\SCC(=O)N1Cc1nnc(-c2ccccc2Br)o1 | 96.2% (inactive) | 97.6% | 96.4% | 90.2% (inactive) | 89.6% | 90.8% | 100% (inactive) | 100% (inactive) | 99.7% (inactive) | 101% | 99.7% |
| CCOc1ccc(N/N=C(/C#N)C(N)=O)cc1 | 82.7% (inactive) | 65.8% | 81.8% | 237% (active) | 182% | 250% | 176% (active) | 113% (inactive) | 161% (active) | 128% | 159% |
| O=C(CN1C(=O)c2cccc3cccc(c23)C1=O)N1CCCCCC1 | 102% (inactive) | 101% | 101% | 97% (inactive) | 94.2% | 98.4% | 94.7% (inactive) | 100% (inactive) | 100% (inactive) | 101% | 101% |
| O=C(N/N=C/c1ccccc1Cl)c1ccc(F)cc1 | 98.2% (inactive) | 98.1% | 97.2% | 111% (inactive) | 104% | 112% | 96.8% (inactive) | 102% (inactive) | 105% (inactive) | 103% | 103% |
| COC(=O)c1ccc(N2C(=O)CC(Sc3n[nH]c(C)n3)C2=O)cc1 (centres undefined) | 101% (inactive) | 103% | 98% | 128% (inactive) | 130% | 131% | 108% (inactive) | 101% (inactive) | 106% (inactive) | 108% | 103% |
| O=C1C2C3C=CC(CNS(=O)(=O)c4ccccc4[N+](=O)[O-])(O3)C2C(=O)N1c1ccccc1 (centres undefined) | 97.6% (inactive) | 97.3% | 97.3% | 98.6% (inactive) | 99.7% | 98.2% | 101% (inactive) | 101% (inactive) | 107% (inactive) | 106% | 107% |
| CCOc1ccc(N2C(=O)CC(Sc3nccc(C)n3)C2=O)cc1 (centres undefined) | 97.3% (inactive) | 99.3% | 97.3% | 97.7% (inactive) | 97.5% | 97.4% | 103% (inactive) | 102% (inactive) | 100% (inactive) | 97.6% | 102% |
| CC(C)(C)NC(=O)c1ccccc1-c1nc(-c2ccccc2Cl)no1 | 94.8% (inactive) | 95.9% | 93.2% | 99.5% (inactive) | 99.1% | 99.4% | 107% (inactive) | 97.3% (inactive) | 93% (inactive) | 92% | 93.2% |
| O=[N+]([O-])c1cc(F)c2cccnc2c1O | 98.7% (inactive) | 93.3% | 96.7% | 219% (active) | 176% | 204% | 126% (inactive) | 125% (inactive) | 107% (inactive) | 101% | 104% |
| O=C(Cn1c(=O)oc2cc(S(=O)(=O)N3CCCC3)ccc21)Nc1ccccc1Br | 93.7% (inactive) | 92.6% | 94.3% | 97.9% (inactive) | 97.6% | 96.1% | 102% (inactive) | 99.9% (inactive) | 101% (inactive) | 103% | 102% |
